Article PMC11537069 (Structure (London, England : 1993), 2020)

What was measured:
HERC2ZZ D2709A = experiment: NMR titration; type: binding, human; conditions: 15N-labeled D2709A HERC2ZZ, 20 mM Tris pH 6.8, 100 mM NaCl, 298K; Figures 3G, 3H, S9
HERC2ZZ = biological target: T1, HERC2ZZ (Homo sapiens, UniProt O95714); experiment: NMR titration; type: binding; conditions: 0.1 mM 15N-labeled HERC2ZZ, 20 mM Tris pH 6.8, 100 mM NaCl, 298K
T1 sequence (O95714 2702-2755): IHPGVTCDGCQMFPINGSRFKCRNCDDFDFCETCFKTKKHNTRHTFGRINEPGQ
In short: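 Human HERC2ZZ (aa 2702-2755, plus an extra C-terminal Trp) was expressed in BL21(DE3) RIL in minimal medium with 15NH4Cl and 0.05 mM ZnCl2, induced with 0.2 mM IPTG for 20 h at 16 °C. The His8-SUMO tag was removed with Ulp1, followed by size exclusion. Sample also held 2-5 mM DTT and 10% D2O.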

| Compound | interaction with SUMO1 ligand upon D2709A substitution (NMR titration) (HERC2ZZ D2709A) | exchange regime of CSPs in HERC2ZZ on the NMR timescale (HERC2ZZ) | CSPs in HERC2ZZ upon addition of free alanine amino acid (HERC2ZZ; 50-fold excess of alanine, Figure S5) |
| --- | --- | --- | --- |
| SUMO1FL: full-length SUMO1 protein | abolished | intermediate exchange regime | – |
| C[C@H](N)C(=O)O [alanine, reference compound] | – | – | no CSPs |
